Measurements taken from ChEMBL document CHEMBL1122608, “Nitrogen bridgehead compounds. 44. New antiallergic 4H-pyrido[1,2-a]pyrimidin-4-ones. 4” (1984).

Tests used:
Rattus norvegicus [1] = assay: Antiallergic activity by passive cutaneous anaphylaxis test after intravenous administration.; format: functional; conditions: read-out: ID50 (the source's name)
In short: (§1)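 Adult female Sprague-Dawley rats (200 g, five per group) sensitized intradermally at two sites with rat reaginic anti-ovalbumin serum; after 48 h, challenged with chicken ovalbumin 20 mg/kg plus Evans blue 40 mg/kg. Compound iv at 32, 3.2, 0.32 µmol/kg at challenge. Dermal bluing area measured 30 min later; ≥3 doses, ID50 from dose-response regression; Student's t test.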

Rattus norvegicus [2] = assay: Antiallergic activity was evaluated by passive cutaneous anaphylaxis test after intra venous administration; insoluble; format: functional, organism-based; in short: as §1
Rattus norvegicus [3] = assay: Inhibition of histamine release by 50% in rats after intra peritoneal administration; format: functional
In short: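 Male Sprague-Dawley rats (~250 g, six per group) passively sensitized ip with anti-ovalbumin reaginic serum, challenged 4 h later with ip ovalbumin 1 mg/rat; compound ip 30 s before antigen, ≥3 doses. Peritoneal fluid taken 3 min post-challenge, centrifuged at 150 g; histamine in supernatant measured fluorometrically (autoanalyzer). ID50 from dose-response regression curve; Student's t test.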

Rattus norvegicus [4] = assay: Inhibition of Evans blue extravasation by 50% in rats after intra peritoneal administration; format: functional
In short: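 Male Sprague-Dawley rats (~250 g, six per group) sensitized ip with 1 mL anti-ovalbumin reaginic serum; 4 h later Evans blue iv, then ovalbumin 1 mg/rat ip in Tris buffer. Compound ip 30 s before challenge, ≥3 doses. Peritoneal fluid collected at 3 min; extravasated dye read at 615 nm. ID50 from dose-response regression; Student's t test.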

SMILES	ED50 (Rattus norvegicus [1]) [µmol/kg]	also measured
CC1CC(/C=N/c2ccccc2)=C2NC=C(C(=O)O)C(=O)N21 (centres undefined)	20.2	–
Cc1ccc(/N=C/C2=C3NC=C(C(=O)O)C(=O)N3C(C)CC2)cc1 (centres undefined)	3.6	–
CCOC(=O)C1=CNC2=C(/C=N/c3cccc(C(=O)O)c3)CCC(C)N2C1=O (centres undefined)	100	–
CC1CC(/C=N/c2ccccc2C(=O)O)=C2NC=C(C(=O)O)C(=O)N2C1 (centres undefined)	48.1	–
CC1CC/C(=N\Nc2ccccc2)c2ncc(/C=C/C(=O)O)c(=O)n21 (centres undefined)	0.27	–
CC1CCC(/C=N/c2ccccc2O)=C2NC=C(C(=O)O)C(=O)N21 (centres undefined)	4.11	–
O=C(O)C1=CNC2=C(/C=N/c3ccccc3C(=O)O)CCCCN2C1=O	68.7	–
CCOC(=O)C1=CNC2=C(/C=N/c3ccccc3C(=O)O)CCC(C)N2C1=O (centres undefined)	24.8	–
CC1CCC(/C=N/c2ccccc2F)=C2NC=C(C(=O)O)C(=O)N21 (centres undefined)	14.5	–
CC1CCC(/C=N/c2ccc(C(=O)O)cc2)=C2NC=CC(=O)N21 (centres undefined)	> 100	–
CCOc1cccc(/N=C/C2=C3NC=C(C(=O)O)C(=O)N3C(C)CC2)c1 (centres undefined)	–	ID50 (Rattus norvegicus [2]): Insoluble
CC1CCC(/C=N/c2cccc(C(=O)O)c2)=C2NC=CC(=O)N21 (centres undefined)	> 100	–
CC1CCC(/C=N/c2cccc(Br)c2)=C2NC=C(C(=O)O)C(=O)N21 (centres undefined)	–	ID50 (Rattus norvegicus [2]): Insoluble
C[C@H]1CC/C(=N\Nc2ccccc2)c2ncc(/C=C/C(=O)O)c(=O)n21	0.15	–
CC1CCC(/C=N/c2ccc(CC(=O)O)cc2)=C2NC=C(C(=O)O)C(=O)N21 (centres undefined)	5.8	ID50 (Rattus norvegicus [3]): 110 nmol/kg; ID50 (Rattus norvegicus [4]): 280 nmol/kg
CC1CCC(/C=N/c2ccc(O)cc2)=C2NC=C(C(=O)O)C(=O)N21 (centres undefined)	1.2	–
C[C@@H]1CC/C(=N\Nc2ccccc2)c2ncc(C(=O)O)c(=O)n21	54.8	–
CCOc1ccc(/N=C/C2=C3NC=C(C(=O)O)C(=O)N3C(C)CC2)cc1 (centres undefined)	8.96	–
C[C@H]1CC/C(=N\Nc2ccccc2)c2ncc(C(=O)O)c(=O)n21	0.3	ID50 (Rattus norvegicus [3]): 1 nmol/kg; ID50 (Rattus norvegicus [4]): 5 nmol/kg
CC1CCC(/C=N/c2ccc([N+](=O)[O-])cc2)=C2NC=C(C(=O)O)C(=O)N21 (centres undefined)	–	ID50 (Rattus norvegicus [2]): Insoluble
CC1CCC(/C=N/c2ccc3ccccc3c2)=C2NC=C(C(=O)O)C(=O)N21 (centres undefined)	–	ID50 (Rattus norvegicus [2]): Insoluble
CC(=O)c1ccc(/N=C/C2=C3NC=C(C(=O)O)C(=O)N3C(C)CC2)cc1 (centres undefined)	0.75	–
CC1CCC(/C=N/c2ccccc2)=C2NC=C(C(=O)O)C(=O)N21 (centres undefined)	–	ID50 (Rattus norvegicus [2]): Insoluble
CC1CCC(/C=N/c2ccc(Cl)cc2)=C2NC=C(C(=O)O)C(=O)N21 (centres undefined)	–	ID50 (Rattus norvegicus [2]): Insoluble

SMILES	ED50 (Rattus norvegicus [1]) [µmol/kg]	also measured
O=C(O)c1cnc2n(c1=O)CCCC/C2=N\Nc1ccccc1	14.4	–
O=C([O-])c1cc(=O)c2c(OCC(O)COc3cccc4oc(C(=O)[O-])cc(=O)c34)cccc2o1.[Na+].[Na+] [CROMOLYN SODIUM]	1	ID50 (Rattus norvegicus [3]): 16 nmol/kg; ID50 (Rattus norvegicus [4]): 55 nmol/kg
COc1ccc(/N=C/C2=C3NC=C(C(=O)O)C(=O)N3C(C)CC2)cc1 (centres undefined)	–	ID50 (Rattus norvegicus [2]): Insoluble
CC1CCCc2ncc(C(=O)O)c(=O)n21 (centres undefined)	240	–
CC1CCN2C(=O)C(C(=O)O)=CNC2=C1/C=N/c1ccccc1 (centres undefined)	–	ID50 (Rattus norvegicus [2]): Insoluble
CC1CCC(/C=N/c2cccc(Cl)c2)=C2NC=C(C(=O)O)C(=O)N21 (centres undefined)	–	ID50 (Rattus norvegicus [2]): Insoluble
O=C(O)C1=CNC2=C(/C=N/c3ccccc3)CCN2C1=O	15.4	–
Cc1nc2n(c(=O)c1/C=C/C(=O)O)C(C)CC/C2=N\Nc1ccccc1 (centres undefined)	0.29	–
C[C@@H]1CC/C(=N\Nc2ccccc2)c2ncc(/C=C/C(=O)O)c(=O)n21	> 100	–
CC1CCC(/C=N/c2ccc(C(F)(F)F)cc2)=C2NC=C(C(=O)O)C(=O)N21 (centres undefined)	> 100	–
CC1CCC(/C=N/c2ccc(F)cc2)=C2NC=C(C(=O)O)C(=O)N21 (centres undefined)	10.6	–
CC1CCC(=NNc2ccccc2)c2ncc(C(=O)O)c(=O)n21 (centres undefined)	0.6	–
Cc1cccc(/N=C/C2=C3NC=C(C(=O)O)C(=O)N3C(C)CC2)c1 (centres undefined)	0.8	ID50 (Rattus norvegicus [3]): 2 nmol/kg; ID50 (Rattus norvegicus [4]): 130 nmol/kg
Cc1cccc(/N=C/C2=C3NC=C(C(=O)O)C(=O)N3[C@@H](C)CC2)c1	0.02	–
CC1CCC(/C=N/c2ccccc2C(=O)O)=C2NC=C(C(=O)O)C(=O)N21 (centres undefined)	1.11	ID50 (Rattus norvegicus [3]): 10 nmol/kg; ID50 (Rattus norvegicus [4]): 140 nmol/kg
CC1CCC(/C=N/c2ccc(Br)cc2)=C2NC=C(C(=O)O)C(=O)N21 (centres undefined)	–	ID50 (Rattus norvegicus [2]): Insoluble
CC1CCC(/C=N/c2cccnc2)=C2NC=C(C(=O)O)C(=O)N21 (centres undefined)	2.4	ID50 (Rattus norvegicus [3]): 100 nmol/kg; ID50 (Rattus norvegicus [4]): 360 nmol/kg
CC1CCC(/C=N/c2ccccc2)=C2NC(c3ccccc3)=C(/C=C/C(=O)O)C(=O)N21 (centres undefined)	–	ID50 (Rattus norvegicus [2]): Insoluble
O=C(O)C1=CNC2=C(/C=N/c3ccccc3C(=O)O)CCCN2C1=O	22.9	–
CC1CCN2C(=O)C(C(=O)O)=CNC2=C1/C=N/c1ccccc1C(=O)O (centres undefined)	100	–
CCOC(=O)C1=CNC2=C(/C=N/c3ccccc3)CCC(C)N2C1=O (centres undefined)	–	ID50 (Rattus norvegicus [2]): Insoluble
CCOC(=O)C1=CNC2=C(/C=N/c3ccc(C(=O)O)cc3)CCC(C)N2C1=O (centres undefined)	67.1	–
Cc1cccc(/N=C/C2=C3NC=C(C(=O)O)C(=O)N3[C@H](C)CC2)c1	66.9	–
